Data reported in ChEMBL document CHEMBL4002589, “Tri- and Tetrasubstituted Pyridinylimidazoles as Covalent Inhibitors of c-Jun N-Terminal Kinase 3” (J Med Chem, 2017).
pIC50: −log10 of the molar value. The source made the active and inactive calls. The rule behind the calls is not given here.

What was measured:
[1] = molecular target: Mitogen-activated protein kinase 10 (Homo sapiens, UniProt P53779); assay: Inhibition of recombinant 6x-His-tagged JNK3 (39 to 402 residues) (unknown origin) expressed in Escherichia coli BL21(DE3) assessed as reduction in ATF2 phosphorylation measured after 50 mins by ELISA
Sequence of Mitogen-activated protein kinase 10 (P53779 whole entry, the tested form may be a part): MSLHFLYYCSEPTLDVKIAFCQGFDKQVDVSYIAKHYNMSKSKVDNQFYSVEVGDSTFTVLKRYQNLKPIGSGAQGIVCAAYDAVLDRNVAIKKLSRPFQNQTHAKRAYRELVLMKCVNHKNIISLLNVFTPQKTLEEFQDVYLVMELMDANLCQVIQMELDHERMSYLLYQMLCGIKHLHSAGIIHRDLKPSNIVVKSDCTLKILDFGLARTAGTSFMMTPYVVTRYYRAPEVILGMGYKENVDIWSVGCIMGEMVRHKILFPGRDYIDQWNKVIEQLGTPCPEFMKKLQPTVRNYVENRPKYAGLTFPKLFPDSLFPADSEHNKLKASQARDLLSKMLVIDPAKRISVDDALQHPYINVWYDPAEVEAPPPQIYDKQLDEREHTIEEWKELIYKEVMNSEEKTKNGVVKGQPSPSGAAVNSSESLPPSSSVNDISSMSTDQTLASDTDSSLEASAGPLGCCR

[2] = molecular target: Mitogen-activated protein kinase 14 (Homo sapiens, UniProt Q16539); assay: Inhibition of GST-His tagged human p38alpha expressed in Escherichia coli assessed as reduction in ATF2 phosphorylation measured after 60 mins by ELISA
Sequence of Mitogen-activated protein kinase 14 (Q16539 whole entry): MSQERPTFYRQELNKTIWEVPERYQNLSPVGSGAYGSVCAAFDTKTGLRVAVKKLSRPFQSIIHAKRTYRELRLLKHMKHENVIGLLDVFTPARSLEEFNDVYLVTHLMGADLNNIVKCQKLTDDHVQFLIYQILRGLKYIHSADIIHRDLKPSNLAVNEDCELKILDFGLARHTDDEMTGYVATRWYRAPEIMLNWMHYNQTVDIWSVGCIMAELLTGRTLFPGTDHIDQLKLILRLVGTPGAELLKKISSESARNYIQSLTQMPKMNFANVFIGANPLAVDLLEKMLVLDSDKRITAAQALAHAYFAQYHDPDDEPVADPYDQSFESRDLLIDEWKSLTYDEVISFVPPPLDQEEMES
Procedure, shortened: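 ELISA kinase assays run in parallel for JNK3 and p38α, with 60 min incubation. IC50 values are the mean of three experiments.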

[3] = molecular target: Angiopoietin-1 receptor (Homo sapiens) (UniProt Q02763); assay: Inhibition of human wild type C-terminal GST-His-tagged TIE2 expressed in Sf9 cells assessed as residual activity at 0.5 uM relative to control
Sequence of Angiopoietin-1 receptor (Homo sapiens) (Q02763 whole entry): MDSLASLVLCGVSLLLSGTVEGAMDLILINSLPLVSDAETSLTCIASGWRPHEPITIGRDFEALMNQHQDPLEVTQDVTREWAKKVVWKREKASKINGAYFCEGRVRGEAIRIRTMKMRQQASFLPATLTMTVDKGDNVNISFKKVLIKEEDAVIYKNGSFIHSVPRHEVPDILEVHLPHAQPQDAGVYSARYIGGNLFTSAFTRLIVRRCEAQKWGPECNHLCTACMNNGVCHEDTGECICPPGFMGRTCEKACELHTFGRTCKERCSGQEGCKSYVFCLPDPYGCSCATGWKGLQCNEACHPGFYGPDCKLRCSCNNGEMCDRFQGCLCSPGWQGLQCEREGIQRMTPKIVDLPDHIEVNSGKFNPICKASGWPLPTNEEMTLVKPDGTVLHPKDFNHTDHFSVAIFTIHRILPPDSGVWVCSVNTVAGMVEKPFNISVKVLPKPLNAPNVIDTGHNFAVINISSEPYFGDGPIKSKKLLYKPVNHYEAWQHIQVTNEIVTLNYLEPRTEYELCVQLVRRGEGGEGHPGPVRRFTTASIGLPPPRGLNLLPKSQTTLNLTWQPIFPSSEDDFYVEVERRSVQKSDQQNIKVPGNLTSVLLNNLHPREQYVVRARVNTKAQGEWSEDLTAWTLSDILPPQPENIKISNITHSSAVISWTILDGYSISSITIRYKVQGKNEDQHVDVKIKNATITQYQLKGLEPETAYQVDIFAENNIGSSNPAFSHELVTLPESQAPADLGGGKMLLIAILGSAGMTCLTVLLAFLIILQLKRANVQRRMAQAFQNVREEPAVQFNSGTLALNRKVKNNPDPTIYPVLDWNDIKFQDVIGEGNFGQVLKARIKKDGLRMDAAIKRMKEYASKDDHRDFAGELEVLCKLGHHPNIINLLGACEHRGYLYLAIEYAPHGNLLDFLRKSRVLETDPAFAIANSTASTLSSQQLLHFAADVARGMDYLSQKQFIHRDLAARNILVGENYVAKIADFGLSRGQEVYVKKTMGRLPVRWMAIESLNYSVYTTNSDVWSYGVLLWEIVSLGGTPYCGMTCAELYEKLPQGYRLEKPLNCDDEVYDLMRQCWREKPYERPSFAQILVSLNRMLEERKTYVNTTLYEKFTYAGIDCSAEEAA
Procedure, shortened: (§1)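 Each inhibitor is tested at a single concentration, 1 µM or 0.5 µM depending on the compound. Results are reported as residual kinase activity.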

[4] = molecular target: MAP kinase-activated protein kinase 2 (Homo sapiens) (UniProt P49137); assay: Inhibition of human MAPKAPK2 expressed in Sf9 cells assessed as residual activity at 0.5 uM relative to control; procedure, shortened: as §1
Sequence of MAP kinase-activated protein kinase 2 (Homo sapiens) (P49137 whole entry, looked up, canonical isoform): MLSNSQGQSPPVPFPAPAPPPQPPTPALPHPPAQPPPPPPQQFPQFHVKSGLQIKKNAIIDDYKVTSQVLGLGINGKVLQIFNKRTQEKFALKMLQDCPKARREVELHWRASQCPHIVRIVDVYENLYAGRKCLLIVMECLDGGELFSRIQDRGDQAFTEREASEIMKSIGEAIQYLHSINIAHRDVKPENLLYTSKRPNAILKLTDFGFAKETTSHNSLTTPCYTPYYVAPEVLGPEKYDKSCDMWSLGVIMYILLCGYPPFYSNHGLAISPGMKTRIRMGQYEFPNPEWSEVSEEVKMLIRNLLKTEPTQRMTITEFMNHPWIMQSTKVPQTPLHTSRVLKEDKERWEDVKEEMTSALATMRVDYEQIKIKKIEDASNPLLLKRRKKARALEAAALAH

[5] = molecular target: Casein kinase I isoform delta (Homo sapiens) (UniProt P48730); assay: Inhibition of CK1 delta (unknown origin) assessed as residual activity at 0.5 uM; procedure, shortened: as §1
Sequence of Casein kinase I isoform delta (Homo sapiens) (P48730 whole entry, looked up, canonical isoform): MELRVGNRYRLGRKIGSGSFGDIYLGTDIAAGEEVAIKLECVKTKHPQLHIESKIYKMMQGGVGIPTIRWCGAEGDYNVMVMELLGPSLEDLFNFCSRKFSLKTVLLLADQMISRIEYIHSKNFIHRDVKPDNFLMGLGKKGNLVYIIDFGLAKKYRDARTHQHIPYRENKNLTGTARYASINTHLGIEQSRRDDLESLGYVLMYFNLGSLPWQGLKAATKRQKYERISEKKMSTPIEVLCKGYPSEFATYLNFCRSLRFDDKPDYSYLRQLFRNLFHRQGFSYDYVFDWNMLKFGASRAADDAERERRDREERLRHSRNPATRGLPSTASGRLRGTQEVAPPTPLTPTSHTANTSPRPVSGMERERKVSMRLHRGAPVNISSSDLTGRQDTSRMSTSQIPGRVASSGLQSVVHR

[6] = Drug metabolism in human liver microsomes at 100 uM preincubated with NADPH regenerating system for 5 mins followed by addition of liver microsomes measured after 180 mins by LC-MS analysis; format: ADME, microsome; conditions: read-out: Drug metabolism
[7] = test system: Mitogen-activated protein kinase 10 (Homo sapiens), P53779 [C154A]; assay: Covalent binding affinity to JNK3 C154A mutant (unknown origin) at 5 molar excess after 1 hr by LC-muESI-QTOF mass spectrometry
Sequence of Mitogen-activated protein kinase 10 (Homo sapiens), P53779 [C154A] (P53779 whole entry C154A): as the sequence (P53779 whole entry, the tested form may be a part) above, with C154A counted along it
Procedure, shortened: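 Intact-protein mass spectrometry with a JNK3 mutant carrying Cys-154→Ala. Inhibitor is incubated with the protein. Unbound and reversibly bound ligand are removed by chromatography and by a high declustering potential before ionization. The protein is then analysed by LC-µESI-QTOF to look for a mass shift from a covalent adduct.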

[8] = Glutathione reactivity at 10 uM after 54 mins in presence of 5 mM GSH by HPLC method
Procedure, shortened: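 Test compound (10 µM) is incubated with glutathione (5 mM) under conditions like those of the kinase activity assay (max. concentration 10 µM, 54 min, 37°C).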

pIC50 [1]	pIC50 [2]	SMILES	other results
7.64	6.90	CCC(=O)Nc1cccc(C(=O)Nc2ccc(Nc3cc(-c4c(-c5ccc(F)cc5)nc(SC)n4C)ccn3)cc2)c1	
7.57	7.77	CCC(=O)Nc1ccc(C(=O)Nc2ccc(Nc3cc(-c4c(-c5ccc(F)cc5)nc(SC)n4C)ccn3)cc2)cc1	
8.52	7.00	C=CC(=O)Nc1cccc(C(=O)Nc2cccc(Nc3cc(-c4c(-c5ccc(F)cc5)nc(SC)n4C)ccn3)c2)c1C	
9.52	7.44	C=CC(=O)Nc1cccc(C(=O)Nc2ccc(Nc3cc(-c4c(-c5ccc(F)cc5)nc(SC)n4C)ccn3)cc2)c1	Activity [3]: 30 to 50%; Activity [4]: 30 to 50%; Activity [5]: 30 to 50%; metabolised at 3 h, 100 µM [6]: 13%; Activity [7]: inactive; Drug metabolism [8]: Metabolite detected
7.77	7.42	CCC(=O)Nc1cccc(C(=O)Nc2ccc(Nc3cc(-c4c(-c5ccc(F)cc5)nc(SC)n4C)ccn3)cc2)c1C	
8.70	8.70	C=CC(=O)Nc1cccc(C(=O)Nc2ccc(Nc3cc(-c4c(-c5ccc(F)cc5)nc(SC)n4C)ccn3)cc2)c1C	
8.40	7.59	C=CC(=O)Nc1ccc(C(=O)Nc2cccc(Nc3cc(-c4c(-c5ccc(F)cc5)nc(SC)n4C)ccn3)c2)cc1	
6.60	< 5.00	CCC(=O)Nc1cccc(C(=O)Nc2ccc(Nc3cc(-c4[nH]c(SC)nc4C)ccn3)cc2)c1	
8.70	8.40	CCC(=O)Nc1cccc(C(=O)Nc2ccc(Nc3cc(-c4[nH]c(SC)nc4-c4ccc(F)cc4)ccn3)cc2)c1	
8.52	6.66	C=CC(=O)Nc1cccc(C(=O)Nc2cccc(Nc3cc(-c4c(-c5ccc(F)cc5)nc(SC)n4C)ccn3)c2)c1	
8.70	8.52	C=CC(=O)Nc1cccc(C(=O)Nc2ccc(Nc3cc(-c4c(-c5ccc(F)cc5)nc(SC)n4C)ccn3)c(C)c2)c1	
8.52	8.52	C=CC(=O)Nc1ccc(C(=O)Nc2ccc(Nc3cc(-c4[nH]c(SC)nc4-c4ccc(F)cc4)ccn3)cc2)cc1	
6.70	5.23	C=CC(=O)Nc1ccc(C(=O)Nc2ccc(Nc3cc(-c4[nH]c(SC)nc4C)ccn3)cc2)cc1	
8.00	7.33	C=CC(=O)Nc1ccc(C(=O)Nc2ccc(Nc3cc(-c4c(-c5ccc(F)cc5)nc(SC)n4C)ccn3)cc2)cc1	Activity [7]: inactive
8.10	7.46	C=CC(=O)Nc1ccc(C(=O)Nc2ccc(Nc3cc(-c4c(-c5ccc(F)cc5)nc(SC)n4C)ccn3)c(C)c2)cc1	
9.22	9.10	C=CC(=O)Nc1cccc(C(=O)Nc2ccc(Nc3cc(-c4[nH]c(SC)nc4-c4ccc(F)cc4)ccn3)cc2)c1	
7.52	6.83	CSc1nc(-c2ccc(F)cc2)c(-c2ccnc(Nc3ccc(NC(=O)c4cccc(N)c4)cc3)c2)n1C	
7.62	7.77	CSc1nc(-c2ccc(F)cc2)c(-c2ccnc(Nc3ccc(N)cc3)c2)[nH]1	
7.60	7.66	CCC(=O)Nc1ccc(C(=O)Nc2ccc(Nc3cc(-c4c(-c5ccc(F)cc5)nc(SC)n4C)ccn3)c(C)c2)cc1	
6.76	6.62	CCC(=O)Nc1cccc(C(=O)Nc2cccc(Nc3cc(-c4c(-c5ccc(F)cc5)nc(SC)n4C)ccn3)c2)c1	
